# Results of several laboratories.
# Each line is one published result; the experiments were not run side by side.
# Target: Ephrin type-A receptor 8 (EPHA8, Homo sapiens, UniProt P29322)
# One construct used (P29322 28-1005): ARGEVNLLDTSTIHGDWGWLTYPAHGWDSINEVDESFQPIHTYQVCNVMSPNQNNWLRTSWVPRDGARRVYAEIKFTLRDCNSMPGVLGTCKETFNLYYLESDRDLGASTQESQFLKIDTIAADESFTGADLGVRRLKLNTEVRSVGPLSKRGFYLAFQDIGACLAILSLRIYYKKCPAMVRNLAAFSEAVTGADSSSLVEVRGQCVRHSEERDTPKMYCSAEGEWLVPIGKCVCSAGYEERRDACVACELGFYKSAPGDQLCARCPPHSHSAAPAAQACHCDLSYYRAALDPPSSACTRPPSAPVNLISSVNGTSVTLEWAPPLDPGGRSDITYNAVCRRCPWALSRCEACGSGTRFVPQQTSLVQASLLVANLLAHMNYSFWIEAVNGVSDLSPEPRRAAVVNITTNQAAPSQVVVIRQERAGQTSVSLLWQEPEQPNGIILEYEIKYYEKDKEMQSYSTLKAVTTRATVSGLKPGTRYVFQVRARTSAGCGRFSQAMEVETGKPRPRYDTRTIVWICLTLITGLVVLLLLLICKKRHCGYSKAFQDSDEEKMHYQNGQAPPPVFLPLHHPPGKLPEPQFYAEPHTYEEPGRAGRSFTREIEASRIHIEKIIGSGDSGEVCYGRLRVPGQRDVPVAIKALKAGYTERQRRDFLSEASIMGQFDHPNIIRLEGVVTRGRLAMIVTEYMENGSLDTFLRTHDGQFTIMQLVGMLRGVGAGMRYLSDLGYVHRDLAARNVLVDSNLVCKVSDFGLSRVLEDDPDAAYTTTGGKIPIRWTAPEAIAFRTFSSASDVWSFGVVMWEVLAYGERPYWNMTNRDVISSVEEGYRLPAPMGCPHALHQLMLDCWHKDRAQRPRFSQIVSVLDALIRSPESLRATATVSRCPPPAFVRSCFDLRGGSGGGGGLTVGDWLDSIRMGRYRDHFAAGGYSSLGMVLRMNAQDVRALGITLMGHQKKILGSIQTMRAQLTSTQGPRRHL
Compound,observed,technique,tested at,remaining binding
Cc1noc([C@H]2C[C@@H](c3ccc(C(F)(F)F)cc3)CN(C(=O)N3CCS(=O)(=O)C3)C2)n1,cell-free assay,competition with immobilised ligand,1 µM,100%
C[C@@H](c1ccc(-n2cnc3c(N)ncnc32)cc1)N1CCc2nn(C)c(Cc3ccccc3)c2C1=O,binding,competition with immobilised ligand,0.1 µM,63%
Cc1cnc(Nc2ccc(C(=O)N3CCC(N4CCCC4)CC3)cc2)nc1-c1cc2ccccc2s1,binding,competition with immobilised ligand,1 µM,100%
c1cncc(-c2cccc(Nc3nccc(NC4CCCCC4)n3)c2)c1,binding,competition with immobilised ligand,10 µM,100%
NS(=O)(=O)c1cc(NC(=O)C2(c3ccccc3Cl)CC2)ccc1Oc1cccc(Cl)c1,cell-free assay,competition with immobilised ligand,1 µM,80%
O=C(NCC1CCOCC1)c1n[nH]cc1NC(=O)c1c(F)cccc1F,binding,competition with immobilised ligand,1 µM,100%
CN(CCCC(F)(F)F)c1nccc(-c2cnn3ncccc23)n1,binding,,1 µM,93%
FC(F)(F)Oc1cccc(-c2cnc3ccc(-c4ccncc4)nn23)c1,cell-free assay,competition with immobilised ligand,5 µM,91%
O=C(NCCCN1CCOCC1)c1ccc(Nc2ncc(Cl)c(-c3ccc(Cl)s3)n2)cc1,binding,competition with immobilised ligand,1 µM,95%
C[C@H](c1ccnc(Nc2nc3ccc(-c4cc(N(C)C)ncn4)cc3[nH]2)c1)N1CCN(C(=O)CC(F)(F)F)CC1,cell-free assay,competition with immobilised ligand,0.1 µM,100%
Cc1cnn2ncc(-c3ccnc(N(C)C)n3)c2c1,binding,,1 µM,99%
COc1cnc(Nc2cccc(S(N)(=O)=O)c2)nc1N1CCN(c2ccccc2)CC1,binding,competition with immobilised ligand,1 µM,96%
CC(=O)C1=C(C)N(c2cccc(C(F)(F)F)c2)C(=O)N[C@@H]1c1ccc(C#N)nc1,cell-free assay,competition with immobilised ligand,1 µM,100%
CC1CCCN1c1nccc(-c2cnn3ncccc23)n1 (centres unmarked),binding,,1 µM,100%
CC1=C(C#N)C(c2ccc3c(c2)c(NC(=O)c2ccccc2C)nn3C)C(C#N)=C(C)N1,cell-free assay,competition with immobilised ligand,1 µM,100%
CCN1CCN(Cc2ccc(C(=O)Nc3ccc(C)c(Oc4ccc5c(c4)CC(=O)N5)c3)cc2C(F)(F)F)CC1,binding,competition with immobilised ligand,1 µM,82%
CN(C)c1nccc(-c2cnn3ncccc23)n1,binding,,1 µM,100%
Nc1c(C(=O)NCc2ccc(C(=O)NCCCC3CCCCC3)cc2)cnn1-c1ccccc1,cell-free assay,competition with immobilised ligand,0.1 µM,100%
CN(C)c1nccc(-c2cnc3ncccn23)n1,binding,,1 µM,79%
O=C(NCCCN1CCOCC1)c1ccc(Nc2nccc(-c3cc4ccccc4s3)n2)cc1,binding,competition with immobilised ligand,1 µM,96%
